Assay results taken from ChEMBL document CHEMBL1153268 (Bioorg Med Chem Lett, 2009).
Calls of active or inactive are those of the source. The rule behind the calls is not given here.

Experiments:
[1] = target: T1, Neurotensin receptor type 1 (Homo sapiens, UniProt P30989); test: Agonist activity at NTR1 expressed in CHOK1 cells assessed as stimulation of calcium mobilization at 10 uM relative to neurotensin; type: functional, cell-based; settings: CHO-K1
In short: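 CHO-K1 cells stably expressing NTR1, plated 20,000/well 24 h before assay, washed and loaded with calcium-4 dye in HBSS/20 mM HEPES/2 mM probenecid, 1 h, 37 °C, 5% CO2. Compound added at 10 μM final (1% DMSO), triplicate.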

[2] = target: T1, Neurotensin receptor type 1; test: Agonist activity at NTR1 expressed in CHOK1 cells by calcium mobilization assay; type: functional, cell-based, CHO-K1

T1 sequence (P30989 whole entry): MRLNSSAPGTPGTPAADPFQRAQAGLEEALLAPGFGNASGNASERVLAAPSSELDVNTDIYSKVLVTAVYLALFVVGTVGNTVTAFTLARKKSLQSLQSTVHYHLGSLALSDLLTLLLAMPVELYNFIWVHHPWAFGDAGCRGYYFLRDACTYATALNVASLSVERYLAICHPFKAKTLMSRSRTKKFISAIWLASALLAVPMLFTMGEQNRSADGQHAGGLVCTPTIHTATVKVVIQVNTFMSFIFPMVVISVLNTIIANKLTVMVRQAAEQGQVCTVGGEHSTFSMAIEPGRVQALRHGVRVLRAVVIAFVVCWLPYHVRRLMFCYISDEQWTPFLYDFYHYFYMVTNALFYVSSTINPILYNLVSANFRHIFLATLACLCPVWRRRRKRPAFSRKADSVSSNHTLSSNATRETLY

Activity [1]	EC50 [2] [µM]	Compound
62%	2.04	CC(C)C[C@H](NC(=O)c1cc(-c2ccccc2)n(-c2ccnc3cc(Cl)ccc23)n1)C(=O)O
84%	1.21	CC(C)C[C@H](NC(=O)c1cc(-c2ccccc2OC(F)(F)F)n(-c2ccnc3cc(Cl)ccc23)n1)C(=O)O
86%	0.22	COc1ccccc1-c1cc(C(=O)N[C@@H](CC(C)C)C(=O)O)nn1-c1ccnc2cc(Cl)ccc12
5%	–	COc1cccc(OC)c1-c1cc(C(=O)N[C@H](C(=O)O)C(C)C)nn1-c1ccnc2cc(Cl)ccc12
inactive	–	COc1cccc(OC)c1-c1cc(C(=O)N[C@@H](CC(C)C)C(=O)O)nn1-c1cccc2ccccc12

Second part, the compound before the results:

Compound	Activity [1]	EC50 [2] [µM]
CCC[C@H](NC(=O)c1cc(-c2c(OC)cccc2OC)n(-c2ccnc3cc(Cl)ccc23)n1)C(=O)O	18%	–
CCCC[C@H](NC(=O)c1cc(-c2c(OC)cccc2OC)n(-c2ccnc3cc(Cl)ccc23)n1)C(=O)O	20%	–
CC[C@H](C)[C@H](NC(=O)c1cc(-c2c(OC)cccc2OC)n(-c2ccnc3cc(Cl)ccc23)n1)C(=O)O	inactive	–
CC(C)CC(NC(=O)OCC1c2ccccc2-c2ccccc21)C(=O)O (stereo not given)	–	0.216
COc1cccc(OC)c1-c1cc(C(=O)N[C@H](CC(C)C)C(=O)O)nn1-c1ccnc2cc(Cl)ccc12	57%	0.986
COc1cccc(OC)c1-c1cc(C(=O)NCC(=O)O)nn1-c1ccnc2cc(Cl)ccc12	inactive	–
COc1cccc(OC)c1-c1cc(C(=O)N[C@H](C(=O)O)C2CCCCC2)nn1-c1ccnc2cc(Cl)ccc12	inactive	–
CC(C)C[C@H](NC(=O)Cn1ccc2cc(NS(=O)(=O)c3cccc4cccnc34)ccc21)C(=O)O	–	0.178
COc1cccc(OC)c1-c1cc(C(=O)N[C@@H](CC(C)C)C(=O)O)nn1-c1ccnc2cc(Cl)ccc12	–	0.067
COc1cccc(OC)c1-c1cc(C(=O)N[C@@H](Cc2ccccc2)C(=O)O)nn1-c1ccnc2cc(Cl)ccc12	inactive	–
CC[C@H](NC(=O)c1cc(-c2c(OC)cccc2OC)n(-c2ccnc3cc(Cl)ccc23)n1)C(=O)O	11%	–
